Bounds are passed on as bounds.

Experiment [1] addresses T1, Adenosine receptor A2b (Mus musculus, UniProt Q60614).
T1 sequence (Q60614 whole entry): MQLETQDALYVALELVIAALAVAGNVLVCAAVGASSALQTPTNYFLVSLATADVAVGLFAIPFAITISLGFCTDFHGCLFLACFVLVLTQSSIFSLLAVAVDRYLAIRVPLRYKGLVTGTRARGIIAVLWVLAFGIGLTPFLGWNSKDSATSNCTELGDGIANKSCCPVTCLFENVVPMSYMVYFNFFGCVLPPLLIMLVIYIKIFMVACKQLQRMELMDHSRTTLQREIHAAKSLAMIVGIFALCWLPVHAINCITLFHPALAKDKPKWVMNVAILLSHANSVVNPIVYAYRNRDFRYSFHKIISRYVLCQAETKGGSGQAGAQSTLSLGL
As to the kind of experiment: Displacement of [3H]PSB-603 from recombinant mouse A2B adenosine receptor expressed in CHO cell membranes measured after 75 mins by liquid scintillation counting method.

The next experiment concerns the target T2, Adenosine receptor A1 (Mus musculus, UniProt Q60612).
T2 sequence (Q60612 whole entry): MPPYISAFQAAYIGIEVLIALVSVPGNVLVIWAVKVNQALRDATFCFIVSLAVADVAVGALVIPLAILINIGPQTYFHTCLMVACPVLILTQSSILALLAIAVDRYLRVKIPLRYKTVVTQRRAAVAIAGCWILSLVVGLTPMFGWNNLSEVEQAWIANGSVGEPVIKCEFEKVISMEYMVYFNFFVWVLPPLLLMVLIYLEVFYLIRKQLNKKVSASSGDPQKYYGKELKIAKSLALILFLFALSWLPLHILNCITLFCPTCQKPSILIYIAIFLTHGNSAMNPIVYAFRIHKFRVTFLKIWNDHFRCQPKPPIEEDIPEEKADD
As to the kind of experiment: Displacement of [3H]DPCPX from recombinant mouse A1 adenosine receptor expressed in CHO cell membranes measured after 60 mins by liquid scintillation counting method.

In experiment [2] the target is T3, Adenosine receptor A3 (Rattus norvegicus, UniProt P28647).
T3 sequence (P28647 whole entry): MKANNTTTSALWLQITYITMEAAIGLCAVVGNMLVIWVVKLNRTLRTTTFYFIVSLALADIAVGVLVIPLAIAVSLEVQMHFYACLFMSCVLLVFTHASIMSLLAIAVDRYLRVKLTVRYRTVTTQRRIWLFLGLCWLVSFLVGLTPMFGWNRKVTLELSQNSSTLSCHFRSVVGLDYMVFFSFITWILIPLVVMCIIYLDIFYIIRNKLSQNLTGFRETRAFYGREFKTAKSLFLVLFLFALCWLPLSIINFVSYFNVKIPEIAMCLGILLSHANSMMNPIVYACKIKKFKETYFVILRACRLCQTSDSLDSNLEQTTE
Nature of the experiment: Binding affinity to rat A3 adenosine receptor.

Experiment [3] addresses Adenosine receptor A2a (Mus musculus, UniProt Q60613). Nature of the experiment: Displacement of [3H]MSX-2 from recombinant mouse A2A adenosine receptor expressed in CHO cell membranes measured after 60 mins by liquid scintillation counting method.
Experiment [4] concerns the target T4, Adenosine receptor A3 (Mus musculus, UniProt Q61618).
T4 sequence (Q61618 whole entry): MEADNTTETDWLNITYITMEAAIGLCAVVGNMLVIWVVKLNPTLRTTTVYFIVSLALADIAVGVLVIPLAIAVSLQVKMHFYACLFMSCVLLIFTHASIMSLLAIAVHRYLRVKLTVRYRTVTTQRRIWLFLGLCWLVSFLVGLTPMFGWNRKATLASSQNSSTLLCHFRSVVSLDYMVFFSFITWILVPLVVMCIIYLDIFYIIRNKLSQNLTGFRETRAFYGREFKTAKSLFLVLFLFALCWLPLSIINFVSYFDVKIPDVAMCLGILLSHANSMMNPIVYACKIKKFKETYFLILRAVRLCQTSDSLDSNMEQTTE
As to the kind of experiment: Displacement of [3H]NECA from recombinant mouse A3 adenosine receptor expressed in CHO cell membranes measured after 180 mins by liquid scintillation counting method.

Experiment [5] addresses T5, Adenosine receptor A2b (Rattus norvegicus, UniProt P29276).
T5 sequence (P29276 whole entry): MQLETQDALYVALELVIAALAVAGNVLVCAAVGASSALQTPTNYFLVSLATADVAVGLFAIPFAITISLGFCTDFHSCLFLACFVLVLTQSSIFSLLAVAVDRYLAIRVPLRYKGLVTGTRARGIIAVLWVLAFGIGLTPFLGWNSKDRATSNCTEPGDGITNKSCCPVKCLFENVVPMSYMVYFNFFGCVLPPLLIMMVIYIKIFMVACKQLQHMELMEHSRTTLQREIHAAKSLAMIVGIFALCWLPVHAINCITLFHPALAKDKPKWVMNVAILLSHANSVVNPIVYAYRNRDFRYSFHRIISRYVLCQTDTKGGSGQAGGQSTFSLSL
Nature of the experiment: Displacement of [3H]PSB-603 from recombinant rat A2B adenosine receptor expressed in CHO cell membranes measured after 75 mins by liquid scintillation counting method.

The target of experiment [6] is Adenosine receptor A2a (Homo sapiens, UniProt P29274). As to the kind of experiment: Displacement of [3H]MSX-2 from recombinant human A2A adenosine receptor expressed in CHO cell membranes measured after 60 mins by liquid scintillation counting method. Summed up:
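Human A2A receptor binding against [3H]MSX-2, n = 3. Ki values (± SEM, nM) come from concentration-inhibition curves. Some Ki values are marked as derived from an extrapolated curve.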

Adenosine receptor A2a (Homo sapiens, UniProt P29274), sequence (P29274 whole entry): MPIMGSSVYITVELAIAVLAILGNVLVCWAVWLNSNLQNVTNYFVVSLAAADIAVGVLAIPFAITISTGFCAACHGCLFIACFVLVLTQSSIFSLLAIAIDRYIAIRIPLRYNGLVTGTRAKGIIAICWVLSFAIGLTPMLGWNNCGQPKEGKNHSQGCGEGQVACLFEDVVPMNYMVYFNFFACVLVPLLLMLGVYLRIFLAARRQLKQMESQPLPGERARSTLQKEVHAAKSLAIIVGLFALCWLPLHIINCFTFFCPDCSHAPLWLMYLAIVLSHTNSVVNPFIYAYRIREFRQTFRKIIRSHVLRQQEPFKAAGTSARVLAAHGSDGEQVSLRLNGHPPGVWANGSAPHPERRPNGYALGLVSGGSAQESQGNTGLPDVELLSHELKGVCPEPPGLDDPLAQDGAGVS
Adenosine receptor A2a (Mus musculus, UniProt Q60613), sequence (Q60613 whole entry): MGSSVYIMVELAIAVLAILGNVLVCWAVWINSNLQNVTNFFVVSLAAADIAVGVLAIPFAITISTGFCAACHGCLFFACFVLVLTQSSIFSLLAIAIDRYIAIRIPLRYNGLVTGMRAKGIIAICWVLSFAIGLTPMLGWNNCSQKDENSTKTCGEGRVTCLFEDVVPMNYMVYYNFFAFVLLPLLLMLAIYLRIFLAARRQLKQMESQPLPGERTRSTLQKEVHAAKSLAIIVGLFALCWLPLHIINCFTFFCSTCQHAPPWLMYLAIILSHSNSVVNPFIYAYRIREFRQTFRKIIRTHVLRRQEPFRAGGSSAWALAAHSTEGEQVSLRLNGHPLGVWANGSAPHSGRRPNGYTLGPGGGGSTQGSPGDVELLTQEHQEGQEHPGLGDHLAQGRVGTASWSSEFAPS

Consider `CCCn1c(=O)[nH]c2nc(-c3ccc(S(=O)(=O)O)cc3)[nH]c2c1=O`, for which the Ki was 1940 nM on Adenosine receptor A2b [1]; 591 nM on Adenosine receptor A1; above 10 µM on Adenosine receptor A3 [2]; above 10 µM at Adenosine receptor A2a [3]; above 10 µM at Adenosine receptor A3 [4]; 3.14 µM at Adenosine receptor A2b [5]. For the same compound, the Ki on Adenosine receptor A2a [6] worked out at 3.79 µM.

Values taken from ChEMBL document CHEMBL4346653, “A2B Adenosine Receptor Antagonists with Picomolar Potency” (J Med Chem, 2019).
